Activity calls are given as the source filed them. The calls are words filed in the database; no cut-off is given here.
tested on: Rattus norvegicus; test: The compound at a dose of 50 mg/kg is evaluated for percent change in High Density Lipoprotein (HDL) level in chronic cholesterol fed rat screen; format: functional
Summary of the method: (§1)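 Chronic model: rats fed the high-fat, high-cholesterol diet for 14 days. In the second week, 50 mg/kg given daily by gavage in carboxymethylcellulose/Tween-20 aqueous vehicle. Plasma HDL and non-HDL cholesterol expressed as % change versus control. Body-weight gain monitored. ANOVA with Fisher's multiple range test, p<0.05.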

How did the Change turn out when `CC(C)c1cccc(C(C)C)c1NC(=O)NCC1(c2ccc(N(C)C)cc2)CCCC1` [NEVANIMIBE] was run?
Its Change is 200%.

tested on: Rattus norvegicus; test: The compound at a dose of 50 mg/kg is evaluated for percent change in High Density Lipoprotein (HDl) level in chronic cholesterol fed rat screen; format: functional; summary of the method: as §1

For `CC(C)c1cccc(C(C)C)c1NC(=O)NCC1(c2ccccc2)CCCC1`, which Change is on record?
Its Change is -12%.

How did the Change turn out when `CCCCCCCCCCCCNC(CNC(=O)Nc1c(C(C)C)cccc1C(C)C)c1ccccc1` (racemic) was run?
The Change was 29%.

`CC(C)c1cccc(C(C)C)c1NC(=O)NCC(NC(=O)c1cccc[n+]1[O-])c1ccccc1` (configuration not stated) was tested. Which Change did it give?
The Change was 70%.

tested on: Rattus norvegicus; test: The compound at a dose of 50 mg/kg is evaluated for percent change in High Density Lipoprotein (HDl) level in chronic cholesterol fed rat screen; No change; format: functional, organism-based; design: dose 50 mg/kg; summary of the method: as §1

With `CCCCCCCCCCCCNCC(CNC(=O)Nc1c(C(C)C)cccc1C(C)C)c1ccccc1` (racemic) as the molecule, how does the Change read?
Its Change is “inactive”.

tested on: Rattus norvegicus; test: The compound at a dose of 50 mg/kg is evaluated for percent change in Non-High Density Lipoprotein level in chronic cholesterol fed rat screen; format: functional; summary of the method: as §1

How did the Change turn out when `CC(C)c1cccc(C(C)C)c1NC(=O)NCC1(c2ccccc2)CCCC1` was run?
The Change was -7%.

How did the Change turn out when `CCCCCCCCCCCCNC(CNC(=O)Nc1c(C(C)C)cccc1C(C)C)c1ccccc1` (racemic) was run?
Its Change is 27%.

With `CC(C)c1cccc(C(C)C)c1NC(=O)NCC1(c2ccc(N(C)C)cc2)CCCC1` [NEVANIMIBE] as the molecule, how does the Change read?
Its Change is -62%.

`CC(C)c1cccc(C(C)C)c1NC(=O)NCC(NC(=O)c1cccc[n+]1[O-])c1ccccc1` (configuration not stated) was tested. Which Change did it give?
Its Change is -31%.

species: Rattus norvegicus; test: Percent change in total cholesterol in cholic acid (0.5%)-cholesterol (1.5%)-peanut oil (5.5%)-fed rats; format: functional
Summary of the method: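 Acute screen: rats given a single gavage dose, 50 mg/kg standard unless noted, suspended in carboxymethylcellulose plus Tween-20 in water, then a single high-fat, high-cholesterol meal (0.5% cholic acid, 1.5% cholesterol, 5.5% peanut oil). Overnight rise in plasma total cholesterol measured as % change versus control. Stomachs checked for food. ANOVA with Fisher's multiple range test, p<0.05.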

For `CCCCCCCCCCCCNCC(CNC(=O)Nc1c(C(C)C)cccc1C(C)C)c1ccccc1` (racemic), which Change is on record?
Its Change is -54%.

How did the Change turn out when `COc1ccc(CNC(CNC(=O)Nc2c(C(C)C)cccc2C(C)C)C(C)C)cc1` (single isomer, unassigned; (-)) was run?
The Change was -41%.

Which Change does the source give for `COc1ccc(CNC(CNC(=O)Nc2c(C(C)C)cccc2C(C)C)CC(C)C)cc1` (configuration not stated) here?
The Change was -32%.

For `CC(C)c1cccc(C(C)C)c1NC(=O)NCC(CNCc1ccccc1)c1ccccc1` (configuration not stated), which Change is on record?
Its Change is -46%.

`CC(C)c1cccc(C(C)C)c1NC(=O)NCC(NCC1CC1)c1ccccc1` (single isomer, unassigned; (-)) was tested. Which Change did it give?
The Change was -51%.

How did the Change turn out when `CC(C)c1cccc(C(C)C)c1NC(=O)NCC(NCc1ccc(N(C)C)cc1)c1ccccc1` (stereo in doubt; 9n(+)) was run?
Its Change is -56%.

How did the Change turn out when `CCCCCNC(CNC(=O)Nc1c(C(C)C)cccc1C(C)C)c1ccccc1` (racemic) was run?
The Change was -38%.

For `Cc1ccc(C(=O)NC(CNC(=O)Nc2c(C(C)C)cccc2C(C)C)c2ccccc2)cc1` (configuration not stated), which Change is on record?
Its Change is -1%.

How did the Change turn out when `COc1ccc(CNC(CNC(=O)Nc2c(C(C)C)cccc2C(C)C)c2ccccc2)cc1` (stereo in doubt; 9m(+)) was run?
Its Change is -36%.

`CCCCCCCCCCCC(=O)NC(CNC(=O)Nc1c(C(C)C)cccc1C(C)C)c1ccccc1` (configuration not stated) was tested. Which Change did it give?
The Change was -16%.

For `COc1ccc(C(=O)NC2(CNC(=O)Nc3c(C(C)C)cccc3C(C)C)CCCC2)cc1`, which Change is on record?
Its Change is -6%.

For `CC(C)c1cccc(C(C)C)c1NC(=O)NCC1(c2ccccc2)CCCC1`, which Change is on record?
Its Change is -38%.

How did the Change turn out when `CCCCCCCCCCCCNC(CNC(=O)Nc1c(C(C)C)cccc1C(C)C)c1ccccc1` (racemic) was run?
Its Change is -45%.

How did the Change turn out when `CC(C)c1cccc(C(C)C)c1NC(=O)NCC(CNC(=O)c1ccccn1)c1ccccc1` (configuration not stated) was run?
The Change was -7%.

For `CC(C)c1cccc(C(C)C)c1NC(=O)NCC(NCc1ccccc1)c1ccccc1` (racemic), which Change is on record?
Its Change is -36%.

For `CCCCC(=O)NC(CNC(=O)Nc1c(C(C)C)cccc1C(C)C)c1ccccc1` (configuration not stated), which Change is on record?
Its Change is -8%.

Which Change does the source give for `CC(C)c1cccc(C(C)C)c1NC(=O)NCC(NC(=O)c1cnccn1)c1ccccc1` (configuration not stated) here?
Its Change is -19%.

For `CC(C)c1cccc(C(C)C)c1NC(=O)NCC(NCc1cccs1)c1ccccc1` (single isomer, unassigned; (+)), which Change is on record?
Its Change is -19%.

`CCCCCCNC(CNC(=O)Nc1c(C(C)C)cccc1C(C)C)c1ccccc1` (racemic) was tested. Which Change did it give?
Its Change is -41%.

Which Change does the source give for `CC(C)c1cccc(C(C)C)c1NC(=O)NCC(NC(=O)c1ccncc1)c1ccccc1` (configuration not stated) here?
The Change was -12%.

`CC(C)c1cccc(C(C)C)c1NC(=O)NCC(NC(=O)c1ccc2ccccc2[n+]1[O-])c1ccccc1` (configuration not stated) was tested. Which Change did it give?
The Change was -21%.

How did the Change turn out when `CC(C)c1cccc(C(C)C)c1NC(=O)NCC(NC(=O)CCCCCN(CCO)CCO)c1ccccc1` (configuration not stated) was run?
Its Change is -4%.

How did the Change turn out when `COc1ccc(CNC(CNC(=O)Nc2c(C(C)C)cccc2C(C)C)Cc2ccccc2)cc1` (single isomer, unassigned; (-)) was run?
The Change was -30%.

With `CC(C)c1cccc(C(C)C)c1NC(=O)NCC(NCc1ccc(N(C)C)cc1)c1ccccc1` (single isomer, unassigned; (-)) as the molecule, how does the Change read?
The Change was -45%.

`CCCCCCCNC(CNC(=O)Nc1c(C(C)C)cccc1C(C)C)c1ccccc1` (racemic) was tested. Which Change did it give?
Its Change is -25%.

Which Change does the source give for `CC(C)c1cccc(C(C)C)c1NC(=O)NCC(NCc1ccco1)c1ccccc1` (single isomer, unassigned; (+)) here?
Its Change is -23%.

With `CC(C)c1cccc(C(C)C)c1NC(=O)NCC(NC(=O)c1ccccn1)c1ccccc1` (configuration not stated) as the molecule, how does the Change read?
The Change was -24%.

With `COc1ccc(C(=O)NC(CNC(=O)Nc2c(C(C)C)cccc2C(C)C)C2CCCCC2)cc1` (racemic) as the molecule, how does the Change read?
The Change was -15%.

Which Change does the source give for `CC(C)c1cccc(C(C)C)c1NC(=O)NCC(NC(=O)c1cccc[n+]1[O-])c1ccccc1` (configuration not stated) here?
The Change was -44%.

molecular target: Sterol O-acyltransferase 1 (Oryctolagus cuniculus); test: In vitro inhibition of rabbit intestinal acyl coenzyme A:cholesterol acyltransferase using [1-14C]oleolyl-CoA

How did the IC50 turn out when `CCCCCCCCCCCCNCC(CNC(=O)Nc1c(C(C)C)cccc1C(C)C)c1ccccc1` (racemic) was run?
The IC50 was 110 nM.

For `COc1ccc(CNC(CNC(=O)Nc2c(C(C)C)cccc2C(C)C)C(C)C)cc1` (single isomer, unassigned; (-)), which IC50 is on record?
Its IC50 is 80 nM.

With `COc1ccc(CNC(CNC(=O)Nc2c(C(C)C)cccc2C(C)C)CC(C)C)cc1` (configuration not stated) as the molecule, how does the IC50 read?
Its IC50 is 50 nM.

For `CC(C)c1cccc(C(C)C)c1NC(=O)NCC(CNCc1ccccc1)c1ccccc1` (configuration not stated), which IC50 is on record?
Its IC50 is 160 nM.

With `CC(C)c1cccc(C(C)C)c1NC(=O)NCC(NCC1CC1)c1ccccc1` (single isomer, unassigned; (-)) as the molecule, how does the IC50 read?
Its IC50 is 64 nM.

Which IC50 does the source give for `CC(C)c1cccc(C(C)C)c1NC(=O)NCC(NCc1ccc(N(C)C)cc1)c1ccccc1` (stereo in doubt; 9n(+)) here?
Its IC50 is 60 nM.

How did the IC50 turn out when `CCCCCNC(CNC(=O)Nc1c(C(C)C)cccc1C(C)C)c1ccccc1` (racemic) was run?
The IC50 was 110 nM.

With `Cc1ccc(C(=O)NC(CNC(=O)Nc2c(C(C)C)cccc2C(C)C)c2ccccc2)cc1` (configuration not stated) as the molecule, how does the IC50 read?
The IC50 was 350 nM.

Which IC50 does the source give for `COc1ccc(CNC(CNC(=O)Nc2c(C(C)C)cccc2C(C)C)c2ccccc2)cc1` (stereo in doubt; 9m(+)) here?
The IC50 was 70 nM.

With `CCCCCCCCCCCC(=O)NC(CNC(=O)Nc1c(C(C)C)cccc1C(C)C)c1ccccc1` (configuration not stated) as the molecule, how does the IC50 read?
Its IC50 is 77 nM.

With `COc1ccc(C(=O)NC2(CNC(=O)Nc3c(C(C)C)cccc3C(C)C)CCCC2)cc1` as the molecule, how does the IC50 read?
Its IC50 is 500 nM.

`CC(C)c1cccc(C(C)C)c1NC(=O)NCC1(c2ccccc2)CCCC1` was tested. Which IC50 did it give?
Its IC50 is 17 nM.

With `CCCCCCCCCCCCNC(CNC(=O)Nc1c(C(C)C)cccc1C(C)C)c1ccccc1` (racemic) as the molecule, how does the IC50 read?
Its IC50 is 45 nM.

`CC(C)c1cccc(C(C)C)c1NC(=O)NCC(CNC(=O)c1ccccn1)c1ccccc1` (configuration not stated) was tested. Which IC50 did it give?
Its IC50 is 300 nM.

With `CC(C)c1cccc(C(C)C)c1NC(=O)NCC(NCc1ccccc1)c1ccccc1` (racemic) as the molecule, how does the IC50 read?
The IC50 was 51 nM.

How did the IC50 turn out when `CCCCC(=O)NC(CNC(=O)Nc1c(C(C)C)cccc1C(C)C)c1ccccc1` (configuration not stated) was run?
Its IC50 is 430 nM.

For `CC(C)c1cccc(C(C)C)c1NC(=O)NCC(NC(=O)c1cnccn1)c1ccccc1` (configuration not stated), which IC50 is on record?
Its IC50 is 440 nM.

Which IC50 does the source give for `CC(C)c1cccc(C(C)C)c1NC(=O)NCC(NCc1cccs1)c1ccccc1` (single isomer, unassigned; (+)) here?
The IC50 was 51 nM.

With `CCCCCCNC(CNC(=O)Nc1c(C(C)C)cccc1C(C)C)c1ccccc1` (racemic) as the molecule, how does the IC50 read?
Its IC50 is 49 nM.

For `CC(C)c1cccc(C(C)C)c1NC(=O)NCC(NC(=O)c1ccncc1)c1ccccc1` (configuration not stated), which IC50 is on record?
The IC50 was 3200 nM.

With `CC(C)c1cccc(C(C)C)c1NC(=O)NCC(NC(=O)c1ccc2ccccc2[n+]1[O-])c1ccccc1` (configuration not stated) as the molecule, how does the IC50 read?
The IC50 was 150 nM.

For `CC(C)c1cccc(C(C)C)c1NC(=O)NCC(NC(=O)CCCCCN(CCO)CCO)c1ccccc1` (configuration not stated), which IC50 is on record?
Its IC50 is 2800 nM.

`COc1ccc(CNC(CNC(=O)Nc2c(C(C)C)cccc2C(C)C)Cc2ccccc2)cc1` (single isomer, unassigned; (-)) was tested. Which IC50 did it give?
The IC50 was 270 nM.

How did the IC50 turn out when `CC(C)c1cccc(C(C)C)c1NC(=O)NCC(NCc1ccc(N(C)C)cc1)c1ccccc1` (single isomer, unassigned; (-)) was run?
Its IC50 is 150 nM.

Which IC50 does the source give for `CCCCCCCNC(CNC(=O)Nc1c(C(C)C)cccc1C(C)C)c1ccccc1` (racemic) here?
Its IC50 is 110 nM.

For `CC(C)c1cccc(C(C)C)c1NC(=O)NCC(NCc1ccco1)c1ccccc1` (single isomer, unassigned; (+)), which IC50 is on record?
Its IC50 is 99 nM.

How did the IC50 turn out when `CC(C)c1cccc(C(C)C)c1NC(=O)NCC(NC(=O)c1ccccn1)c1ccccc1` (configuration not stated) was run?
Its IC50 is 80 nM.

With `COc1ccc(C(=O)NC(CNC(=O)Nc2c(C(C)C)cccc2C(C)C)C2CCCCC2)cc1` (racemic) as the molecule, how does the IC50 read?
Its IC50 is 250 nM.

Which IC50 does the source give for `CC(C)c1cccc(C(C)C)c1NC(=O)NCC(NC(=O)c1cccc[n+]1[O-])c1ccccc1` (configuration not stated) here?
The IC50 was 130 nM.
